The results in this text go back to ChEMBL document CHEMBL2440078, “Synthesis and biological evaluation of novel C-aryl d-glucofuranosides as sodium-dependent glucose co-transporter 2 inhibitors” (Bioorg Med Chem, 2013).

Some results are limits rather than exact numbers.

The assay deals with T1, Sodium/glucose cotransporter 2 (Homo sapiens, UniProt P31639).
T1 sequence (P31639 whole entry): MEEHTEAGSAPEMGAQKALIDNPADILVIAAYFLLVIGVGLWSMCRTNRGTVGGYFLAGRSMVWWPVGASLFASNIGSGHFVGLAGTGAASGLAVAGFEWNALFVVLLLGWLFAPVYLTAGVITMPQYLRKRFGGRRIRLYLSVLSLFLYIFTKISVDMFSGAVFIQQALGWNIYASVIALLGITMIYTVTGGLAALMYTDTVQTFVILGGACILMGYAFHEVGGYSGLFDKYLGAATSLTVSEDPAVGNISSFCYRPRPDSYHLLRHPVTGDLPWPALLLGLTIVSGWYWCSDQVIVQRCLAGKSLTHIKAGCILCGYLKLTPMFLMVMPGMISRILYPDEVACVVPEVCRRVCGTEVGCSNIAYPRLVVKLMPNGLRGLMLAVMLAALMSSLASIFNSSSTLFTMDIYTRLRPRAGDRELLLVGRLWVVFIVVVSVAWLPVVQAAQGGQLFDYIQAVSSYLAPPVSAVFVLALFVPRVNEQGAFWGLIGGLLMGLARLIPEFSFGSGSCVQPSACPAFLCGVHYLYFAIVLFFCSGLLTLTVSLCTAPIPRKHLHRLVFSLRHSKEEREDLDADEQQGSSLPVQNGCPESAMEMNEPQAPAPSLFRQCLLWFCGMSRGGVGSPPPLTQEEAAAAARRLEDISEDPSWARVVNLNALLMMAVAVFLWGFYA
The experiment in a line: Inhibition of human SGLT2 expressed in CHO-K1 cells assessed as inhibition of [14C]-AMG uptake up to 120 mins by scintillation counting method. Type of assay: cell-based. The procedure, abridged: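 Uptake of 3 µM [¹⁴C]-AMG ± inhibitor at 37 °C, stopped with ice-cold KRH. Cells lysed in 0.1% SDS 24 h, then counted. Inhibition vs DMSO-only wells. EC₅₀ from sigmoidal fit, mean of ≥3 determinations.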
Consider `COc1cc(Cl)c(Cc2ccc(C(C)C)cc2)cc1[C@@H]1O[C@H]([C@H](O)CO)[C@H](O)[C@H]1O`, for which the EC50 came out at 21 µM. Take `COc1cccc(Cc2cc([C@@H]3O[C@H]([C@H](O)CO)[C@H](O)[C@H]3O)ccc2Cl)c1`: the EC50 was greater than 50 µM. For `CCOc1ccc(Cc2cc([C@@H]3O[C@H]([C@H](O)CO)[C@H](O)[C@H]3O)ccc2C)cc1` the value was 34 µM. The same measure for `COc1ccc(Cc2cc([C@@H]3O[C@H]([C@H](O)CO)[C@H](O)[C@H]3O)ccc2Cl)cc1`: 35 µM; for `CCOc1ccc(Cc2cc([C@@H]3O[C@H]([C@H](O)CO)[C@H](O)[C@H]3O)c(OC)cc2Cl)cc1`: 46 µM.

As for `Cc1ccc([C@@H]2O[C@H]([C@H](O)CO)[C@H](O)[C@H]2O)cc1Cc1ccc(C(C)C)cc1`, the EC50 stood at 11 µM. For `OC[C@@H](O)[C@H]1O[C@@H](c2ccc(Cl)c(Cc3ccc4c(c3)OCO4)c2)[C@H](O)[C@H]1O` the value was greater than 50 µM. The same measure for `CCOc1ccc(Cc2cc([C@@H]3O[C@H]([C@H](O)CO)[C@H](O)[C@H]3O)ccc2Cl)cc1`: greater than 50 µM. For `CCc1ccc(Cc2cc([C@@H]3O[C@H]([C@H](O)CO)[C@H](O)[C@H]3O)c(OC)cc2Cl)cc1` the value was 0.62 µM; for `CCc1ccc(Cc2cc([C@@H]3O[C@H]([C@H](O)CO)[C@H](O)[C@H]3O)ccc2C)cc1`, 2.5 µM; for `CSc1ccc(Cc2cc([C@@H]3O[C@H]([C@H](O)CO)[C@H](O)[C@H]3O)ccc2Cl)cc1`, 3.7 µM. As to `CC(C)c1ccc(Cc2cc([C@@H]3O[C@H]([C@H](O)CO)[C@H](O)[C@H]3O)ccc2Cl)cc1`, the 50% effective concentration (EC50) is 33 µM.

Take `OC[C@@H](O)[C@H]1O[C@@H](c2ccc(Cl)c(Cc3ccc(Oc4ccccc4)cc3)c2)[C@H](O)[C@H]1O`: the EC50 is greater than 50 µM. The same measure for `COc1ccccc1Cc1cc([C@@H]2O[C@H]([C@H](O)CO)[C@H](O)[C@H]2O)ccc1Cl`: greater than 50 µM; for `OC[C@@H](O)[C@H]1O[C@@H](c2ccc(Cl)c(Cc3ccc(F)cc3)c2)[C@H](O)[C@H]1O`: greater than 50 µM; for `COc1ccc2cc(Cc3cc([C@@H]4O[C@H]([C@H](O)CO)[C@H](O)[C@H]4O)ccc3Cl)ccc2c1`: 5.1 µM.
